Experimental findings from ChEMBL document CHEMBL4513216, “Probing the Open Global Health Chemical Diversity Library for Multistage-Active Starting Points for Next-Generation Antimalarials” (ACS Infect Dis, 2020) are described below.

The nature of this data set: Toxicity liver stage against HepG2, at 10uM. In kind it is cell-based. Further details: test concentration 10 uM, cell line HepG2-A16-CD81EGFP. The note with it: human, HepG2-A16-CD81EGFP cells; read-out: INHIBITION
The procedure, abridged: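 Uninfected HepG2-A16-CD81EGFP cells, 3 × 10^3 per well, 1536-well, plated on prespotted compound at 10 μM final, parasite-free screening media added to match infected plates; puromycin 10 μM positive, DMSO 0.5% negative; run in parallel with 48 h PbLuc assay at 37 °C, 5% CO2; viability by CellTiter-Glo luminescence, normalized to controls.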
Take `O=C(Cn1c(=O)oc2ccccc21)NCC1(O)CCc2ccccc21` (stereo unspecified): the cytotoxicity at 10 µM is -17.2%. Take `Cc1ccc2c(c1)C1(CCNCC1)CC2OCC1CC1` (stereo unspecified): the cytotoxicity at 10 µM worked out at 6.13%. The result for `COCc1nnn2c1CN(C(=O)c1ccnnc1)CCC2` reads -0.461%; that for `CCCN(CC)C(=O)c1nc2c(n1C)CCN(Cc1ccccc1)C2`, 7.28%; that for `CCOCc1ncn2c1CN(C(=O)Nc1ccccc1)CC2`, 3.54%. Next, `CCCNC(=O)c1cc2c(s1)CCN2C(=O)c1ccccc1`: 7.31%; `CN(Cc1cccnc1)[C@@H]1CN(c2ccccn2)[C@@H]2CCCO[C@H]12`: 2.78%; `COCc1nc2nc(O)c3c(n2n1)NC(=O)CC3c1ccccc1Cl` (stereo unspecified): -20.8%. The result for `O=c1[nH]cnc2[nH]c(N3CCNCC3)nc12` reads -4.31%; that for `CCN(CC)S(=O)(=O)c1cnccc1N1CCN(C(C)C)CC1`, -5.57%. `Cc1cnc(N2CCC3(CCCN(c4ccc(C)nn4)C3)C2)nc1` (stereo unspecified): the cytotoxicity at 10 µM is -20.7%. Next, `COCC(=O)NCc1ccc(-c2ccccc2C(=O)O)cn1`: -1.53%; `CNC(=O)C1(C)CCCN(c2cnccn2)C1` (stereo unspecified): -25.3%. Next, `CNc1cc(C2CN(Cc3scnc3C)CCO2)nc(C)n1` (stereo unspecified): -24.7%.

On to `COCCC(=O)N1CCC(C(=O)c2cc(C)cnc2N)CC1`, for which the cytotoxicity at 10 µM was -27.7%.

`COCC(=O)N1CCCCC1c1ccnc(Nc2cnccn2)n1` (stereo unspecified): the cytotoxicity at 10 µM is -24.1%. The result for `c1cnc(N2CCCC(c3n[nH]c4ncccc34)C2)nc1` (stereo unspecified) reads -0.64%; that for `CC(C)CN1CCC(C(=O)NCCNC(=O)c2ccco2)CC1`, -5.18%.

Consider `COc1ccc(-n2cc(CNC(=O)c3cscn3)nn2)cc1`, for which the cytotoxicity at 10 µM was -2.33%. Next, `Cc1nncn1CCNC(=O)C1SCCc2sccc21` (stereo unspecified): 2.96%; `CN1CCC(Nc2ccc(Cl)cc2OCC(F)(F)F)C1=O` (stereo unspecified): 5.02%. Next, `Cc1noc(OCC(=O)N2CCCCC2C)n1` (stereo unspecified): 0.714%; `Cc1cnn(CC(C)Nc2cnc3ccccc3n2)c1` (stereo unspecified): 14.5%; `O=C(NCc1cc(F)cc(Br)c1)C1(O)CCSCC1`: 3.6%. In the case of `Cn1c(=O)[nH]c2cc(C(=O)OCC(F)F)ccc21`, the cytotoxicity at 10 µM was -17.3%. The result for `CC(=O)N1CCN(C(=O)CCNc2snc(Cl)c2C#N)CC1` reads -0.367%. As for `CCCc1nnc(NC(=O)NC(CCO)c2cccs2)s1` (stereo unspecified), the cytotoxicity at 10 µM was -7.38%. Next, `O=C(NC1CCCN(c2ccc(OC(F)F)cc2)C1)c1cnccn1` (stereo unspecified): 0%; `NC(=O)C1CCCN1C(=O)c1cccc2c1OCO2` (stereo unspecified): -9.56%.

Regarding `Cc1nc(-c2ccccc2)n(CC(=O)NC(C)C2CC2)n1` (stereo unspecified), the cytotoxicity at 10 µM is 7.44%. The result for `CC(C)C(Sc1nnc(NC2CC2)s1)C(=O)NCc1cccnc1` (stereo unspecified) reads -5.49%; that for `Cc1ccc(NCc2ncc(C(C)(C)C)o2)c(Cl)c1`, -15.4%; that for `CCC1CN(C(=O)COc2ccc(C(=O)NC3CC3)cc2)CCO1` (stereo unspecified), -4.39%. Turning to `O=S(=O)(Nc1ncccc1F)c1cc(Cl)cc2c1OCC2`, the cytotoxicity at 10 µM came to 1.6%. On to `O=C(c1c[nH]c2ccccc2c1=O)N1CCSCC1`, for which the cytotoxicity at 10 µM was -5.63%. Next, `CCNC(=O)N1CCc2ccc(NC(=O)NCCOCC)cc21`: -3.86%. On to `O=C(CCc1ccc(Cl)cc1)N1CCC(O)(C(F)(F)F)C1` (stereo unspecified), for which the cytotoxicity at 10 µM is 1.16%. The result for `CCSc1cncc(N2CCC(C(=O)NC(C)C(C)C)CC2)n1` (stereo unspecified) reads -1.81%. For `O=C(NCCCN1CCOCC1)c1cc(-c2ccco2)[nH]n1`, the cytotoxicity at 10 µM is -15.4%. Next, `C1CCCN(c2nc(C3CC3)ns2)CC1`: -12.3%. For the compound `CC1c2ncc(COCC3CC3)n2CCN1C(=O)c1ccnnc1` (stereo unspecified), the cytotoxicity at 10 µM is 4.66%.

On to `CN(C)S(=O)(=O)CCNc1ncc2c(n1)CCN2c1ccccc1`, for which the cytotoxicity at 10 µM was -5.6%. In the case of `CSc1ccccc1CN1C[C@H]2C(=O)N(CC3CC3)C[C@@]2(C(=O)O)C1`, the cytotoxicity at 10 µM worked out at 0.666%.

Regarding `CC(C)(C)NC(=O)N1CCCn2nc(C(=O)Nc3ccccc3)cc2C1`, the cytotoxicity at 10 µM is 8.88%. For the compound `O=C(N[C@@H]1CCN(Cc2ccc(F)cc2F)C[C@H]1O)c1cccnc1`, the cytotoxicity at 10 µM was -10.4%. Next, `COCCn1ccnc1C1CCCN(C(=O)c2ccccc2C#N)C1` (stereo unspecified): -0.675%; `COC(=O)[C@@H]1C[C@@H](NC(=O)CN2C(=O)N(C)Cc3ccccc32)CN1C`: -2.62%; `O=C(c1ccsc1)N1CCc2c(nc(-c3ccncc3)[nH]c2=O)C1`: -1.67%. On to `CCN(CCc1nc2cc(C)ccc2[nH]1)C(=O)[C@@H](N)Cc1c[nH]cn1`, for which the cytotoxicity at 10 µM was -3.78%. The result for `Cc1nc[nH]c1CN1CCCn2nc(CN3CCC(F)(F)CC3)cc2C1` reads 0.13%; that for `CCNC(=O)[C@@H]1CCCN1C(=O)c1cccc(CCC(C)(C)O)c1`, 9.91%; that for `Cn1cc(C2CCCN2C(=O)c2ccc(OCC3CC3)nc2)cn1` (stereo unspecified), -7.77%. The result for `O=C(c1cc(C2CC2)[nH]n1)N1CCN(Cc2ccccc2)CC1` reads -5.94%; that for `CC(NCc1ccc(F)cc1)c1ccc2[nH]c(=O)[nH]c2c1` (stereo unspecified), -9.93%. Next, `CCOc1ccc(C(=O)N2CCCC2c2c(C)nn(C)c2Cl)cn1` (stereo unspecified): -12.4%. As for `Cc1nc(C2CCCN(C(=O)c3cc(-c4ccccc4)[nH]n3)C2)no1` (stereo unspecified), the cytotoxicity at 10 µM was -7.99%.

As to `CC(C)COCC(NC(=O)c1cnccn1)c1ccco1` (stereo unspecified), the cytotoxicity at 10 µM was -13.8%. Next, `Fc1ccc(CN[C@@H]2COC[C@H]2c2ccc(F)cc2)cc1`: 2.57%.

As to `O=S(=O)(c1cccs1)N1CC[C@H]2[C@H]1CCN2c1ncccn1`, the cytotoxicity at 10 µM is -0.861%.

With `Cc1ccoc1C(=O)N1C[C@@H](N2CCN(C)CC2)[C@H]2OCCC[C@H]21`, the cytotoxicity at 10 µM amounted to 7.1%.

As to `CC(C)C(=O)N1CCCC2(CCCN2CC2CCCC2)C1` (stereo unspecified), the cytotoxicity at 10 µM came to 5.25%.

Take `O=C(O)c1c(-c2cncnc2)ncc2c1CCN(Cc1ccco1)C2`: the cytotoxicity at 10 µM was -2.69%. Next, `CN(Cc1cccnc1)[C@@H]1CN(Cc2nccn2C)[C@@H]2CCCO[C@H]12`: -9.46%. Next, `CCN1CCCC12CCN(C(=O)c1nccn1C)CC2`: 7.89%; `c1cncc(OCc2noc3c2CN(Cc2cccs2)CC3)c1`: 9.95%; `CN(C)C(=O)c1n[nH]c2c1CN(Cc1ccccn1)CC2`: 3.17%. Next, `COc1ccc(CN2C[C@@H]3COC[C@@H](CC(=O)N4CCCC4)[C@@H]3C2)cc1`: -18.8%; `CC[C@@H]1N(Cc2nccs2)CCC[C@]12CCC(=O)N2C`: 0.287%. On to `CCN1CCC2(CC1)C(=O)Nc1ccc(C(=O)NC)cc12`, for which the cytotoxicity at 10 µM was -0.697%. Consider `O=C(c1ccoc1)N1CCO[C@]2(CCC[C@@H]2COCc2cccnc2)C1`, for which the cytotoxicity at 10 µM is 6.32%. Next, `Cc1ccc(C(=O)N2C[C@H]3CC[C@@H](C2)N(CC2CCC2)C3)s1`: -4.2%.
